Screens from PubChem.
HKDC1 inh: HKDC1 hexokinase inhibitors, primary screen, biochemical, fluorescence, uHTS; recombinant HKDC1, G6PDH/diaphorase resazurin coupled fluorescence; inhibition, % at 20 µM; 340,000 tested, 0.16% active; AID 493160, 2011;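 active means inhibition above about 35% when tested at 20 µM, limit read from the data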;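 further: plate controls were DMSO wells with enzyme for no effect and DMSO wells lacking enzyme for full effect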
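Material – in-house recombinant HK5 (HKDC1) enzyme · Quantity – HKDC1 at 5 µg/mL · Buffer or medium – pH 8.0 Tris buffer with 10 mM MgCl2 · Reagent – glucose with 1 mM ATP · Dosing – single 20 µM dose · Times – reaction time 90 min, room temperature, protected from light · Technique – resorufin fluorescence at 613 nm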
DNMT1 block: human DNMT1 methyltransferase inhibitors, primary screen, biochemical, molecular beacon, fluorescence, HinP1I cleavage, uHTS; inhibition (reported as % activation of signal), % at 10 µM; DNA (cytosine-5)-methyltransferase 1 (Homo sapiens), P26358; 360,000 tested, 0.83% active; in the data active means inhibition above about 50%
Scp1 inh: Scp-1 phosphatase inhibitors, primary screen, biochemical, colorimetric, uHTS; Carboxy-terminal domain RNA polymerase II polypeptide A small phosphatase 1 (Homo …; Recombinant Scp1, phosphopeptide, malachite green phosphate absorbance; inhibition, % at 20 µM; 340,000 tested, 0.88% active;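 active means inhibition above about 50% at 20 µM, limit read from the data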;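 further: plate controls were DMSO wells with enzyme for no effect and wells lacking enzyme for full effect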
Target sequence (Q9GZU7 76-261 limits assumed): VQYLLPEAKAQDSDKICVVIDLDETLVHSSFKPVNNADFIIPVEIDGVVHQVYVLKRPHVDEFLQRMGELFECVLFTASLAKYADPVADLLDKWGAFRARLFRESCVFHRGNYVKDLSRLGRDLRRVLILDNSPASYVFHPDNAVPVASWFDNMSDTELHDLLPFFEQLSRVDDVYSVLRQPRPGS
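Test system: SCP-1 phosphatase catalytic domain, residues 76-261; measured by: colorimetric phosphate reagent with accelerator and stabiliser, absorbance at 630 nm; timing: enzyme reaction 45 min at room temperature, colour 5 min, stabilisation 30 min; also added: Phosphorylated 17-residue peptide substrate; compound dosing: one concentration, 20 µM, with 1.0% DMSO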
STEP inh: STEP phosphatase inhibitors, primary screen, biochemical, fluorescence intensity, uHTS. Tyrosine-protein phosphatase non-receptor type 5 (Homo sapiens), P54829. recombinant STEP, OMFP fluorogenic substrate. inhibition, % at 20 µM. 360,000 tested, 0.25% active;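 active means inhibition at 20 µM, scaled per plate between control wells, above about 37%, limit read from the data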;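 further: 0% = DMSO with enzyme and substrate and 100% = substrate only without enzyme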
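Assay system: isolated STEP enzyme. Buffer or medium: pH 6.0 Bis-Tris with DTT and Tween 20. Also added: fluorogenic phosphatase substrate OMFP at 25 µM final. Dosing: 20 µM, 1% DMSO. Timing: 20 min reaction, room temperature, in the dark. Measured by: fluorescence intensity, excitation 480 nm, emission 540 nm. Evaluation: normalized % inhibition.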
SUMO1-SIM PPI: modulators of SUMO1 protein-protein interactions, primary screen, biochemical, uHTS. Small ubiquitin-related modifier 1 (Homo sapiens), P63165. 360,000 tested, 0.33% active. AID 602429, 2012. SUMO1 binding to a labelled peptide, TR-FRET, 1 h. inhibition, % at 20 µM; in the data active means inhibition above about 37%
Target sequence (P63165 whole entry, looked up): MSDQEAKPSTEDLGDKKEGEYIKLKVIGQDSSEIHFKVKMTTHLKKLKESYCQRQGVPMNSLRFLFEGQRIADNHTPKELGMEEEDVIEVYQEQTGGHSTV
LMPTP inh: LMPTP phosphatase inhibitors, primary screen, biochemical, fluorescence intensity, uHTS; inhibition, % at 20 µM; 360,000 tested, 0.22% active; AID 651560, 2012; recombinant LMPTP-A, OMFP fluorogenic substrate;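 active means compounds that cut the enzyme signal by at least half of the control window in the single-dose screen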;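 further: plate controls were DMSO wells with enzyme plus substrate for no effect and substrate without enzyme for full effect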
Target sequence (P24666 whole entry, looked up): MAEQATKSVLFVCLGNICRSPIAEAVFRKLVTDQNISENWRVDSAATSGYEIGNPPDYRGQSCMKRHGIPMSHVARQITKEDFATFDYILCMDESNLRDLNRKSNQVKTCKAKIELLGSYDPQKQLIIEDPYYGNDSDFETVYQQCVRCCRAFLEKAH
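Assay system: LMPTP-A phosphatase enzyme | Input: 0.625 nM enzyme | Also added: Fluorogenic phosphatase substrate OMFP at 400 µM final | Compound dosing: One test concentration per compound, 20 µM, with 3% DMSO overall | Schedule: 50 min enzyme reaction at room temperature, protected from light | Signal: Fluorescence intensity | Benchmarks: no-enzyme and uninhibited controls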
HKDC1 act conf2: HKDC1 hexokinase activators, confirmation, biochemical, single concentration. shares compounds with HKDC1 inh. recombinant HKDC1, G6PDH/diaphorase resazurin fluorescence; stronger effect = lower value. inhibition, % at 20 µM. 740 tested, 14% active;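 active means inhibition at or below a set negative limit, negative inhibition meaning the enzyme was activated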
The depositor's hits bear a star; / = no result shown; ! = not active in a repeat. An excerpt weighted towards active compounds, which were near 1.8% of everything screened.

SMILES	HKDC1 inh	DNMT1 block	Scp1 inh	STEP inh	SUMO1-SIM PPI	LMPTP inh	HKDC1 act conf2
O=C(COc1cc(F)ccc1[N+](=O)[O-])NCC1CCCO1 (centres undefined)	-5	2	-7	2	-10	-1	/
COc1ccc(OC)c(NC(=O)CSc2ccc(-c3ccco3)nn2)c1	43*	-6	11	4	-2	8	38
Cc1c(N=C2C=CC(=O)c3ccccc32)c(=O)n(-c2ccccc2)n1C	42*	15	-4	-1	36	4	35
CCCNC(=O)C1(C)CCN(Cc2csc3ccccc23)C1 (centres undefined)	/	3	/	-4	0	3	/
O=C1C=C(N(CCO)Cc2ccccc2)c2ccccc2C1=O	35*	77*	-3	1	32	8	29
COc1ccc(OC)c2[nH]c(=O)c(CCNC(=O)c3ccc(S(=O)(=O)N4CCCC4)cc3)cc12	33	-1	0	4	-2	0	32
Cc1ccc(/C=C/c2nc3sc(C(=O)O)c(C)c3c(=O)[nH]2)cc1[N+](=O)[O-]	47*	24	89*	99*	16	64*	-27
COC(=O)Cn1c(=NC(=O)c2cc(-c3cccs3)nc3ccccc23)sc2cc(S(N)(=O)=O)ccc21	-4	-21	4	-4	-6	3	/
COc1ccc2c(CN3CCCCCCC3)cc(=O)oc2c1	/	-3	/	-1	-17	0	/
COC1=C(Br)C(=O)c2ncccc2C1=O	56*	91*	2	9	49*	12	65
Cc1ccc(-c2ccc(/C=N/NC(=S)Nc3ccccc3)o2)cc1[N+](=O)[O-]	-16	-12	-4	1	-8	4	/
CC(=O)Nc1cccc(-c2cn3ccccc3n2)c1	-15	1	-3	2	1	2	/
CCOC(=O)N1CCN(C(=O)CCc2nc3sc4c(c3c(=O)[nH]2)CCCC4)CC1	-5	-1	-4	-1	6	0	/
CC(=O)Nc1ccc(NC(=O)c2cc(=O)c3ccccc3o2)cc1	1	-5	-3	-2	-18	0	/
Cc1ccc(CNC(=O)CSc2nc(=O)n3ccc(C)cc3n2)cc1	/	8	/	-5	7	4	/
O=NNc1nc2ccccc2n1Cc1ccccc1	-40	18	4	3	0	4	-44*
CC(=O)N(C1=C(Cl)C(=O)c2ccccc2C1=O)C1CCCCC1	58*	19	-4	-2	-20	0	78
COC(=O)/C(C(C)=O)=C(\C=C\N(C)C)N(C)C	-7	2	-4	1	-1	-1	/
CN(C)C1CN(Cc2cn(Cc3ccc(Cl)cc3)nn2)S(=O)(=O)C1 (centres undefined)	/	/	/	/	3	-1	/
CCOC(=O)c1cc(-c2ccc(/C=C3/C(=O)N(c4ccc(C(=O)O)cc4)N=C3C)o2)ccc1Cl	43*	30	12	8	36	20	15
Cc1cccc(/C=C/C(=O)c2ccc([N+](=O)[O-])o2)c1	50*	18	-4	2	-5	-2	12
Clc1ccc(N=c2ssnc2Cl)nc1	-194	-6	-11	31	21	79*	-80*
O=C(NC(=S)NNC(=O)c1cnccn1)c1ccc(F)cc1	-48	3	-13	1	-1	1	-36*
COc1cccc(NC(=O)CSc2ccc(-c3ccco3)nn2)c1	11	-2	-6	0	-11	2	/
CC(C)(C)NC(=O)C(Cc1ccccc1)N1C(=O)c2ccccc2C1=O (centres undefined)	-6	0	-4	0	3	0	/
SMILES	HKDC1 inh	DNMT1 block	Scp1 inh	STEP inh	SUMO1-SIM PPI	LMPTP inh	HKDC1 act conf2
CCOc1ccc(S(=O)(=O)N2CCCC(C(=O)NC3CC3)C2)cc1Cl (centres undefined)	-3	2	1	-1	-3	-1	/
CN1CCN(C2=C(Cl)C(=O)N(C3CCCCC3)C2=O)CC1	4	-3	-2	7	-20	-2	/
COC(=O)c1c(NC(C)=O)sc(Cc2ccccc2)c1C	-77	-6	3	1	2	1	-38*
COc1ccc(OC)c(NC(=O)Nc2ccc3[nH]ccc3c2)c1	-5	-5	-11	-1	-4	1	/
CC(C)(C)c1ccc(/C=N/Nc2nncn2N)cc1	-6	-2	-6	1	-1	-3	/
C=CC(=O)N1C/C(=C/c2ccccc2)C(=O)/C(=C\c2ccccc2)C1	38*	28	-3	-1	1	3	2
COc1ccc2c(c1)CCc1c(C(=O)N3CCCc4ccccc43)noc1-2	38*	-8	-15	7	1	3	-26
CCc1nc2c(c(=O)c3ccccc3n2C)c(=O)n1-c1ccc(F)cc1	48*	3	-12	0	3	-1	73
CNC(=S)N/N=C/c1ccc(-c2ccc(Cl)c([N+](=O)[O-])c2)o1	-5	-3	-3	3	-9	4	/
Cc1cc(C)n(Cc2ccc(C(=O)N/N=C/c3ccc(-c4ccc([N+](=O)[O-])cc4)o3)o2)n1	66*	98*	102*	99*	104*	97*	31
C[C@@H]1CN([C@H](C)CO)S(=O)(=O)c2ccc(C#Cc3ccccc3)cc2O[C@H]1CN(C)C(=O)Nc1ccc2c(c1)OCO2	/	-15	/	-1	0	2	/
COC(=O)c1ccccc1NC1=C/C(=N\S(=O)(=O)c2ccc(C(=O)O)cc2)c2ccccc2C1=O	82*	81*	12	25	103*	2	86
C=CCNC(=S)N/N=C(\C)c1ccccn1	-44	0	-5	-3	1	0	-6
CC(NNC(=S)N1CCN(c2ccccn2)CC1)c1nccc2ccccc12 (centres undefined)	-42	-11	-3	6	-8	1	-75*
CC(=C\C(=O)O)/C(=C/c1ccco1)C(=O)O	-2	8	19	0	-4	-1	/
